The text below walks through data of ChEMBL document CHEMBL1268901, “Synthesis and in vitro antiviral activities of 3'-fluoro (or chloro) and 2',3'-difluoro 2',3'-dideoxynucleoside analogs against hepatitis B and C viruses” (Bioorg Med Chem, 2010).

Converted amounts (≈) assume the structure as drawn.

One series has as its system Hepatitis C virus. The experiment in a line: Antiviral activity against HCV 1a infected in human HuH7 cells assessed as reduction of viral RNA level at 20 ug/ml […] by QRT-PCR analysis. Type of series: functional, Hepacivirus hominis. To be noted: subtype 1a, Huh-7.
Series [1] has as its system Hepatitis B virus. Briefly: Antiviral activity against HBV infected in human HepG2(2.2.15) cells assessed as inhibition of viral replication at 10 ug/ml […] relative to control. Type of series: functional. As to conditions: HepG2 2.2.15, 48 h.
For series [2], the system named is Duck hepatitis B virus. Briefly: Antiviral activity against DHBV infected in duck hepatocytes assessed as inhibition of viral DNA replication at 10 ug/ml after 15 days relative to control. As to conditions: Hepatocyte, 360 h.
The nature of series [3]: Cytotoxicity against human HuH7 cells after 2 days by XTT assay. The series is classed as cell-based, Huh-7. An outline of the steps: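 Huh-7 cells seeded at 1 × 10⁵ cells/well, allowed to attach 6–8 h, then medium replaced with compound at 200, 100, 50, 10 and 1 µg/mL; DMSO control. Incubated 2 days at 37 °C, XTT reagent added for 4 h at 37 °C, absorbance read at 450–500 nm; CC50 reported.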

In series [4] the test system is Hepatitis B virus. The experiment in a line: Antiviral activity against HBV infected in human HepG2(2.2.15) cells assessed as inhibition of viral replication at 5 ug/ml […] relative to control. Type of series: functional. As to conditions: HepG2 2.2.15, 48 h.
The subject of series [5] is Duck hepatitis B virus. Briefly: Antiviral activity against DHBV infected in duck hepatocytes assessed as inhibition of viral DNA replication at 1 ug/ml after 15 days relative to control. As to conditions: Hepatocyte, 360 h.
The subject of series [6] is Hepatitis B virus. Briefly: Antiviral activity against HBV infected in human HepG2(2.2.15) cells assessed as inhibition of viral replication after 2 days. The series is classed as functional, organism-based. As to conditions: HepG2 2.2.15, 48 h.
The test system of series [7] is Duck hepatitis B virus. The experiment in a line: Antiviral activity against DHBV infected in duck hepatocytes assessed as inhibition of viral DNA replication after 15 days. To be noted: Hepatocyte, 360 h.
The subject of series [8] is Duck hepatitis B virus. Briefly: Antiviral activity against DHBV infected in duck hepatocytes assessed as inhibition of viral DNA replication at 5 ug/ml after 15 days relative to control. As to conditions: Hepatocyte, 360 h.
The subject of series [9] is Duck hepatitis B virus. The experiment in a line: Antiviral activity against DHBV infected in duck hepatocytes assessed as inhibition of viral DNA replication at 0.5 to 1 ug/ml after 15 days relative to control.
The test system of series [10] is Hepatitis B virus. Briefly: Antiviral activity against HBV infected in human HepG2(2.2.15) cells assessed as inhibition of viral replication at 0.5 to 1 ug/ml […] relative to control. The series is classed as functional.

By inhibition is commonly meant the percentage by which the read-out fell short of the control. `NC(=O)c1ncn([C@@H]2O[C@H](CO)[C@@H](O)[C@H]2O)n1` [RIBAVIRIN]: in the series with Hepatitis C virus, the inhibition at 20 µg/mL was found to be 50%.
As a reminder, the CC50 is the concentration giving 50% cytotoxicity. Read a high CC50 as lower toxicity to the cells. Regarding `O=c1[nH]c(=O)n([C@H]2C[C@H](Cl)[C@@H](CO)O2)cc1F`, the inhibition at 20 µg/mL with Hepatitis C virus stood at 0%. Moreover, the inhibition at 10 µg/mL in the series on Hepatitis B virus [1] and in the series with Duck hepatitis B virus [2] was 0% throughout. Besides, in series [3], the cytotoxic concentration (CC50) at 48 h is > 200 µg/mL.
One may read the EC50 as the concentration that produces a half-maximal response. For `O=c1[nH]c(=O)n([C@H]2C[C@H](F)[C@@H](CO)O2)cc1CO`, the inhibition at 5 µg/mL in the series on Hepatitis B virus [4] was 50%. In addition, the inhibition at 20 µg/mL with Hepatitis C virus was 30%. Besides, the inhibition at 10 µg/mL in the series on Hepatitis B virus [1] was determined as 58%; in the series on Duck hepatitis B virus [2], 75%. Besides, the CC50 at 48 h in series [3] was > 200 µg/mL. For the same molecule, the inhibition at 1 µg/mL with Duck hepatitis B virus [5] was 50%. Moreover, the 50% effective concentration (EC50) amounted to 5 µg/mL (≈ 19.2 µM) in the series with Hepatitis B virus [6] and 1 µg/mL (≈ 3.84 µM) in the series with Duck hepatitis B virus [7].
For `CCc1cn([C@H]2C[C@H](F)[C@@H](CO)O2)c(=O)[nH]c1=O`, in the series on Hepatitis C virus, the inhibition at 20 µg/mL was found to be 0%. The inhibition at 10 µg/mL in the series with Hepatitis B virus [1] and in the series on Duck hepatitis B virus [2] was 0% throughout. Moreover, the CC50 at 48 h in series [3] was > 200 µg/mL.
Regarding `O=c1[nH]c(=S)ccn1[C@H]1C[C@H](F)[C@@H](CO)O1`, the inhibition at 20 µg/mL in the series with Hepatitis C virus is 0%. Also, the inhibition at 10 µg/mL was 20% in the series on Hepatitis B virus [1] and 25% in the series on Duck hepatitis B virus [2]. The 50% cytotoxic concentration (CC50) at 48 h in series [3] is > 100 µg/mL.
Regarding `O=c1[nH]c(=O)n([C@H]2C[C@H](F)[C@@H](CO)O2)cc1I`, the inhibition at 5 µg/mL in the series with Hepatitis B virus [4] and with Duck hepatitis B virus [8] was 50% throughout. Also, the inhibition at 20 µg/mL with Hepatitis C virus turned out to be 40%. Moreover, the inhibition at 10 µg/mL in the series on Hepatitis B virus [1] stood at 60%; with Duck hepatitis B virus [2] it was 63%. The CC50 at 48 h in series [3] was < 100 µg/mL. Moreover, the EC50 in the series with Hepatitis B virus [6] and in the series with Duck hepatitis B virus [7] was 5 µg/mL (≈ 14 µM) in each case.
For the molecule `Nc1ccn([C@@H]2CS[C@H](CO)O2)c(=O)n1` [LAMIVUDINE], the figures for the “inhibition (INH)” value with Duck hepatitis B virus [9] and in the series with Hepatitis B virus [10] were 96% and 88%, respectively. For the same molecule, the EC50 in the series with Duck hepatitis B virus [7] is 0.05 µg/mL (≈ 0.218 µM).
Regarding `O=c1[nH]c(=O)n([C@H]2C[C@H](F)[C@@H](CO)O2)cc1C(F)(F)F`, the inhibition at 20 µg/mL in the series with Hepatitis C virus was 25%. Moreover, the inhibition at 10 µg/mL in the series on Hepatitis B virus [1] and with Duck hepatitis B virus [2] was 20% in each case. The half-maximal cytotoxic concentration (CC50) at 48 h in [3] is > 100 µg/mL.
Regarding `O=c1[nH]c(=S)c(F)cn1[C@H]1C[C@H](F)[C@@H](CO)O1`, in the series with Hepatitis C virus, the inhibition at 20 µg/mL amounted to 0%. The inhibition at 10 µg/mL with Hepatitis B virus [1] and with Duck hepatitis B virus [2] was 0% in each case. For the same molecule, the CC50 at 48 h in series [3] was > 100 µg/mL.
As to `O=c1ccn([C@@H]2O[C@H](CO)[C@@H](F)[C@H]2F)c(=O)[nH]1`, the inhibition at 20 µg/mL in the series with Hepatitis C virus is 0%. For the same molecule, the inhibition at 10 µg/mL in the series with Hepatitis B virus [1] and in the series with Duck hepatitis B virus [2] was 0% in each case. The CC50 at 48 h in series [3] was > 200 µg/mL.
For `Cc1cn([C@@H]2O[C@H](CO)[C@@H](F)[C@H]2F)c(=O)[nH]c1=O`, the inhibition at 20 µg/mL in the series with Hepatitis C virus came out at 0%. Besides, the inhibition at 10 µg/mL in the series with Hepatitis B virus [1] and in the series on Duck hepatitis B virus [2] was 0% throughout. In addition, the cytotoxic concentration (CC50) at 48 h in [3] was > 100 µg/mL.
In the case of `Cc1cn([C@H]2C[C@H](Cl)[C@@H](CO)O2)c(=O)[nH]c1=O`, the inhibition at 20 µg/mL in the series with Hepatitis C virus was determined as 0%. Also, the figures for the inhibition at 10 µg/mL in the series with Hepatitis B virus [1] and in the series on Duck hepatitis B virus [2] were 56% and 55%, respectively. Moreover, in series [3], the cytotoxic concentration (CC50) at 48 h was > 200 µg/mL. Further, the EC50 in the series on Hepatitis B virus [6] and with Duck hepatitis B virus [7] was 10 µg/mL (≈ 38.4 µM) in each case.
Take `O=c1[nH]c(=O)n([C@H]2C[C@@H](Cl)[C@@H](CO)O2)cc1F`: the inhibition at 20 µg/mL in the series with Hepatitis C virus came to 30%. The inhibition at 10 µg/mL with Hepatitis B virus [1] and with Duck hepatitis B virus [2] was 50% throughout. In [3], the CC50 at 48 h was > 200 µg/mL. For the same molecule, the EC50 in the series with Hepatitis B virus [6] and in the series with Duck hepatitis B virus [7] was 10 µg/mL (≈ 37.8 µM) each time.
Turning to `O=c1[nH]c(=O)n([C@H]2C[C@H](F)[C@@H](CO)O2)cc1O`, the inhibition at 20 µg/mL in the series on Hepatitis C virus is 0%. Also, the inhibition at 10 µg/mL in the series on Hepatitis B virus [1] and in the series with Duck hepatitis B virus [2] was 0% in each case. For the same molecule, in series [3], the CC50 at 48 h is > 100 µg/mL.
Consider `O=c1[nH]c(=O)n([C@H]2C[C@H](F)[C@@H](CO)O2)cc1F`, for which the inhibition at 20 µg/mL in the series with Hepatitis C virus turned out to be 28%. In addition, the inhibition at 10 µg/mL in the series on Hepatitis B virus [1] and in the series on Duck hepatitis B virus [2] was 0% throughout. Further, in [3], the half-maximal cytotoxic concentration (CC50) at 48 h is > 100 µg/mL.
